ChEMBL document CHEMBL2146359, “HCV NS5A replication complex inhibitors. Part 2: investigation of stilbene prolinamides” (Bioorg Med Chem Lett, 2012)

Assays:
[1] = tested on: Bovine viral diarrhea virus 1; experiment: Antiviral activity against BVDV1; assay type: functional, organism-based; conditions: Bovine viral diarrhea virus isolates and strains
[2] = Cytotoxicity against human HuH7 cells after 72 hrs by Alamar Blue assay; assay type: cell-based; conditions: Huh-7 cells
Hepatitis C virus = experiment: Antiviral activity against HCV genotype 1b infected in human Huh7 cells assessed as inhibition of viral replication by FRET assay; assay type: functional, organism-based, Hepacivirus hominis; conditions: Huh-7
Outline: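 Replicon potency values are the means of at least two experiments.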

| SMILES | EC50 [1] | EC50 (Hepatitis C virus) | CC50 at 72 h [2] |
| --- | --- | --- | --- |
| O=C(Nc1ccc(/C=C/c2ccc(NC(=O)[C@@H]3C4CC4CN3C(=O)OCc3ccccc3)cc2)cc1)[C@@H]1C2CC2CN1C(=O)OCc1ccccc1 (stereo partly specified) | > 10 µM | 0.089 µM | > 10 µM |
| CC(=O)Nc1ccc(/C=C/c2ccc(NC(=O)[C@@H]3CCCN3C(=O)Cc3ccccc3)cc2)cc1 | > 10 µM | 1.64 µM | > 10 µM |
| Nc1ccc(/C=C/c2ccc(NC(=O)[C@@H]3CCCN3C(=O)Cc3ccccc3)cc2)cc1 | > 10 µM | > 10 µM | > 10 µM |
| CC(=O)N[C@@H](C)C(=O)Nc1ccc(/C=C/c2ccc(NC(=O)[C@@H]3CCCN3C(=O)Cc3ccccc3)cc2)cc1 | > 10 µM | 0.153 µM | > 10 µM |
| C[C@H](NC(=O)OCc1ccccc1)C(=O)Nc1ccc(/C=C/c2ccc(NC(=O)[C@H](C)NC(=O)OCc3ccccc3)cc2)cc1 | > 10 µM | 3.21 µM | > 10 µM |
| C[C@@H](C(=O)Nc1ccc(/C=C/c2ccc(NC(=O)[C@H](C)N(C)C(=O)OCc3ccccc3)cc2)cc1)N(C)C(=O)OCc1ccccc1 | > 10 µM | 0.0731 µM | > 10 µM |
| O=C(Nc1ccc(/C=C/c2ccc(NC(=O)[C@@H]3Cc4ccccc4N3C(=O)OCc3ccccc3)cc2)cc1)[C@@H]1Cc2ccccc2N1C(=O)OCc1ccccc1 | > 10 µM | 0.0669 µM | > 10 µM |
| O=C(Nc1ccc(/C=C/c2ccc(NC(=O)[C@@H]3[C@H]4CCC[C@H]4CN3C(=O)OCc3ccccc3)cc2)cc1)[C@@H]1[C@H]2CCC[C@H]2CN1C(=O)OCc1ccccc1 | > 10 µM | 0.12 µM | > 10 µM |
| O=C(Nc1ccc(/C=C/c2ccc(NC(=O)[C@@H]3COCN3C(=O)OCc3ccccc3)cc2)cc1)[C@@H]1COCN1C(=O)OCc1ccccc1 | > 10 µM | 0.00614 µM | > 10 µM |
| O=C(Nc1ccc(/C=C/c2ccc(NC(=O)[C@@H]3C[C@H](O)CN3C(=O)OCc3ccccc3)cc2)cc1)[C@@H]1C[C@H](O)CN1C(=O)OCc1ccccc1 | > 10 µM | 0.0115 µM | > 10 µM |
| CO[C@@H]1C[C@@H](C(=O)Nc2ccc(/C=C/c3ccc(NC(=O)[C@@H]4C[C@@H](OC)CN4C(=O)OCc4ccccc4)cc3)cc2)N(C(=O)OCc2ccccc2)C1 | > 10 µM | < 0.005 µM | > 10 µM |
| CCO[C@@H]1C[C@@H](C(=O)Nc2ccc(/C=C/c3ccc(NC(=O)[C@@H]4C[C@@H](OCC)CN4C(=O)OCc4ccccc4)cc3)cc2)N(C(=O)OCc2ccccc2)C1 | > 10 µM | 0.038 µM | > 10 µM |
| CO[C@H]1C[C@@H](C(=O)Nc2ccc(/C=C/c3ccc(NC(=O)[C@@H]4C[C@H](OC)CN4C(=O)OCc4ccccc4)cc3)cc2)N(C(=O)OCc2ccccc2)C1 | > 10 µM | < 0.005 µM | > 10 µM |
| CCO[C@H]1C[C@@H](C(=O)Nc2ccc(/C=C/c3ccc(NC(=O)[C@@H]4C[C@H](OCC)CN4C(=O)OCc4ccccc4)cc3)cc2)N(C(=O)OCc2ccccc2)C1 | > 10 µM | 0.015 µM | > 10 µM |
| CC(C)(C)O[C@H]1C[C@@H](C(=O)Nc2ccc(/C=C/c3ccc(NC(=O)[C@@H]4C[C@H](OC(C)(C)C)CN4C(=O)OCc4ccccc4)cc3)cc2)N(C(=O)OCc2ccccc2)C1 | > 10 µM | 0.35 µM | > 10 µM |
| CC(C)(C)NC(=O)O[C@@H]1C[C@@H](C(=O)Nc2ccc(/C=C/c3ccc(NC(=O)[C@@H]4C[C@@H](OC(=O)NC(C)(C)C)CN4C(=O)OCc4ccccc4)cc3)cc2)N(C(=O)OCc2ccccc2)C1 | > 10 µM | > 10 µM | > 10 µM |
| N[C@H]1C[C@@H](C(=O)Nc2ccc(/C=C/c3ccc(NC(=O)[C@@H]4C[C@H](N)CN4C(=O)OCc4ccccc4)cc3)cc2)N(C(=O)OCc2ccccc2)C1 | > 10 µM | 1.29 µM | > 10 µM |
| CN(C)[C@H]1C[C@@H](C(=O)Nc2ccc(/C=C/c3ccc(NC(=O)[C@@H]4C[C@H](N(C)C)CN4C(=O)OCc4ccccc4)cc3)cc2)N(C(=O)OCc2ccccc2)C1 | > 10 µM | 0.01 µM | > 10 µM |
| Cn1cnc(CC(=O)N2CCC[C@H]2C(=O)Nc2ccc(/C=C/c3ccc(NC(=O)[C@@H]4CCCN4C(=O)Cc4cn(C)cn4)cc3)cc2)c1 | > 10 µM | 0.0867 µM | > 10 µM |
| Cc1nc2sccn2c1C(=O)N1CCC[C@H]1C(=O)Nc1ccc(/C=C/c2ccc(NC(=O)[C@@H]3CCCN3C(=O)c3c(C)nc4sccn34)cc2)cc1 | > 10 µM | 0.0579 µM | > 10 µM |

Continued, in another order:

| EC50 [1] | EC50 (Hepatitis C virus) | SMILES | CC50 at 72 h [2] |
| --- | --- | --- | --- |
| > 10 µM |  | O=C(Nc1ccc(/C=C/c2ccc(NC(=O)[C@@H]3CCCN3C(=O)Cc3ccccc3)cc2)cc1)[C@@H]1CCCN1C(=O)Cc1ccccc1 | > 10 µM |
| > 10 µM | < 0.005 µM | C[C@@H](C(=O)N1CCC[C@H]1C(=O)Nc1ccc(/C=C/c2ccc(NC(=O)[C@@H]3CCCN3C(=O)[C@H](C)c3ccccc3)cc2)cc1)c1ccccc1 | > 10 µM |
| > 10 µM | 1.39 µM | O=C(Nc1ccc(/C=C/c2ccc(NC(=O)[C@@H]3CCCN3C(=O)Cc3ccccc3)cc2)cc1)[C@@H]1CCCN1 | > 10 µM |
| > 10 µM | 0.00257 µM | C[C@H](NC(=O)Cc1ccccc1)C(=O)Nc1ccc(/C=C/c2ccc(NC(=O)[C@@H]3CCCN3C(=O)Cc3ccccc3)cc2)cc1 | > 10 µM |
| > 10 µM | 0.768 µM | O=C(Cc1ccccc1)NCC(=O)Nc1ccc(/C=C/c2ccc(NC(=O)[C@@H]3CCCN3C(=O)Cc3ccccc3)cc2)cc1 | > 10 µM |
| > 10 µM | 0.058 µM | O=C(Nc1ccc(/C=C/c2ccc(NC(=O)[C@@H]3CCN3C(=O)OCc3ccccc3)cc2)cc1)[C@@H]1CCN1C(=O)OCc1ccccc1 | > 10 µM |
| > 10 µM | 0.0627 µM | O=C(Nc1ccc(/C=C/c2ccc(NC(=O)[C@@H]3CCCCN3C(=O)OCc3ccccc3)cc2)cc1)[C@@H]1CCCCN1C(=O)OCc1ccccc1 | > 10 µM |
| > 10 µM | 0.005 µM | C[C@H](C(=O)N1CCC[C@H]1C(=O)Nc1ccc(/C=C/c2ccc(NC(=O)[C@@H]3CCCN3C(=O)[C@@H](C)c3ccccc3)cc2)cc1)c1ccccc1 | > 10 µM |
| > 10 µM | 0.102 µM | O=C(Nc1ccc(/C=C/c2ccc(NC(=O)[C@@H]3CCCN3C(=O)c3ccccc3)cc2)cc1)[C@@H]1CCCN1C(=O)c1ccccc1 | > 10 µM |
| > 10 µM | 2.38 µM | CC(=O)N1CCC[C@H]1C(=O)Nc1ccc(/C=C/c2ccc(NC(=O)[C@@H]3CCCN3C(C)=O)cc2)cc1 | > 10 µM |
| > 10 µM | 0.00222 µM | O=C(Nc1ccc(/C=C/c2ccc(NC(=O)[C@@H]3CCCN3C(=O)Cc3ccccn3)cc2)cc1)[C@@H]1CCCN1C(=O)Cc1ccccn1 | > 10 µM |
| > 10 µM | 0.172 µM | O=C(Nc1ccc(/C=C/c2ccc(NC(=O)[C@@H]3CCCN3C(=O)Cc3ccncc3)cc2)cc1)[C@@H]1CCCN1C(=O)Cc1ccncc1 | > 10 µM |
| > 10 µM | 0.00128 µM | O=C(Nc1ccc(/C=C/c2ccc(NC(=O)[C@@H]3CCCN3C(=O)Cc3cccs3)cc2)cc1)[C@@H]1CCCN1C(=O)Cc1cccs1 | > 10 µM |
| > 10 µM | 0.0102 µM | Cn1cccc1CC(=O)N1CCC[C@H]1C(=O)Nc1ccc(/C=C/c2ccc(NC(=O)[C@@H]3CCCN3C(=O)Cc3cccn3C)cc2)cc1 | > 10 µM |
| > 10 µM | 0.0762 µM | Cc1cc(CC(=O)N2CCC[C@H]2C(=O)Nc2ccc(/C=C/c3ccc(NC(=O)[C@@H]4CCCN4C(=O)Cc4cc(C)no4)cc3)cc2)on1 | > 10 µM |
| > 10 µM | 1 µM | O=C(Nc1ccc(/C=C/c2ccc(NC(=O)[C@@H]3CCCN3C(=O)Cc3c[nH]cn3)cc2)cc1)[C@@H]1CCCN1C(=O)Cc1c[nH]cn1 | > 10 µM |
| > 10 µM | 0.111 µM | O=C(Nc1ccc(/C=C/c2ccc(NC(=O)[C@@H]3CCCN3C(=O)c3c[nH]c4ccccc34)cc2)cc1)[C@@H]1CCCN1C(=O)c1c[nH]c2ccccc12 | > 10 µM |
| > 10 µM | 0.14 µM | Cn1cc(C(=O)N2CCC[C@H]2C(=O)Nc2ccc(/C=C/c3ccc(NC(=O)[C@@H]4CCCN4C(=O)c4cn(C)c5ccccc45)cc3)cc2)c2ccccc21 | > 10 µM |
| > 10 µM | 0.011 µM | O=C(Nc1ccc(/C=C/c2ccc(NC(=O)[C@@H]3CCCN3C(=O)C3Cc4ccccc4O3)cc2)cc1)[C@@H]1CCCN1C(=O)C1Cc2ccccc2O1 (stereo partly specified) | > 10 µM |
| > 10 µM | 0.056 µM | O=C(Nc1ccc(/C=C/c2ccc(NC(=O)[C@@H]3CCCN3C(=O)c3ccc4occc4c3)cc2)cc1)[C@@H]1CCCN1C(=O)c1ccc2occc2c1 | > 10 µM |
| > 10 µM | 0.0868 µM | Cc1nc2ccccn2c1C(=O)N1CCC[C@H]1C(=O)Nc1ccc(/C=C/c2ccc(NC(=O)[C@@H]3CCCN3C(=O)c3c(C)nc4ccccn34)cc2)cc1 | > 10 µM |
| > 10 µM | 1.63 µM | O=C(Nc1ccc(/C=C/c2ccc(NC(=O)[C@@H]3CCCN3C(=O)c3cccc4ccccc34)cc2)cc1)[C@@H]1CCCN1C(=O)c1cccc2ccccc12 | > 10 µM |
| > 10 µM | 10 µM | O=C(Nc1ccc(/C=C/c2ccc(NC(=O)[C@@H]3CCCN3C(=O)c3ccc4ccccc4c3)cc2)cc1)[C@@H]1CCCN1C(=O)c1ccc2ccccc2c1 | > 10 µM |
| > 10 µM | 1.13 µM | CCc1ccccc1C(=O)N1CCC[C@H]1C(=O)Nc1ccc(/C=C/c2ccc(NC(=O)[C@@H]3CCCN3C(=O)c3ccccc3CC)cc2)cc1 | > 10 µM |
